Test [1] can be described thus: Cytotoxicity against human HL60 cells assessed as growth inhibition after 48 hrs by trypan blue staining-based hemocytometric analysis. As to conditions: HL-60, 48 h. Format: functional. Summed up: (§1)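 2 × 10⁵ cells per well in 1 mL complete medium treated with various concentrations from freshly prepared DMSO solution (DMSO ≤0.3% v/v final). After 48 h, trypan blue staining and hemocytometer counting of viable cells, expressed as percentage of control proliferation.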

For test [2], the system named is K562. Briefly: Cell cycle arrest in human K562 cells expressing Bcr-Abl assessed as accumulation at S phase at 30 uM after 48 hrs by propidium iodide staining-based flow cytometry (reference value: 43.19 +/- 7%). Format: functional. Summed up: (§2)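 K562 cells cultured with or without 30 µM compound for 24 h and 48 h. Cells washed once in ice-cold PBS, resuspended at 10⁶/mL in hypotonic propidium iodide solution with nonidet P-40 0.03% (v/v) in 0.1% sodium citrate, 30 min incubation, flow cytometry single-parameter DNA histograms. G0-G1/S/G2-M % calculated on cycling cells only; subG0-G1 % on total cell number.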
(In flow cytometry, cells or beads pass a laser one at a time.)

The test system of the next test is WiDr. As to the kind of experiment: Cytotoxicity against human WiDr cells overexpressing MGMT after 48 hrs by trypan blue staining-based hemocytometric analysis. Format: functional, cell-based. The procedure, abridged:
as §1

Test [3] relates to K562. Briefly: Cytotoxicity against human K562 cells expressing Bcr-Abl assessed as growth inhibition after 48 hrs by trypan blue staining-based hemocytometric analysis. Format: functional. To be noted: K562, 48 h. The procedure, abridged: as §1
In test [4] the test system is K562. Briefly: Cell cycle arrest in human K562 cells expressing Bcr-Abl assessed as accumulation at S phase at 30 uM after 24 hrs by propidium iodide staining-based flow cytometry (reference value: 43.19 +/- 7%). Format: functional. Summed up:
as §2

For test [5], the system named is HepG2. As to the kind of experiment: Cytotoxicity against human HepG2 cells assessed as growth inhibition after 48 hrs by trypan blue staining-based hemocytometric analysis. Type of test: functional. To be noted: HepG2, 48 h. Summed up:
as §1

Test [6] in a line: Cytotoxicity against human HL60R cells expressing p-glycoprotein assessed as growth inhibition after 48 hrs by trypan blue staining-based hemocytometric analysis. Type of test: functional. Summed up: as §1
Test [7] has as its system K562. As to the kind of experiment: Cell cycle arrest in human K562 cells expressing Bcr-Abl assessed as accumulation at G0-G1 phase at 30 uM after 48 hrs by propidium iodide staining-based flow cytometry (reference value: 44.65 +/- 6.8%). Type of test: functional. The procedure, abridged: as §2
Test [8] concerns K562. Briefly: Induction of apoptosis in human K562 cells expressing Bcr-Abl after 48 hrs by acridine orange/ethidium bromide staining-based fluorescence microscopic analysis. Type of test: functional, cell-based. To be noted: K562, 48 h. The procedure, abridged: (§3)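 After 48 h exposure to various concentrations, 2 × 10⁵ cells centrifuged (300 × g) and resuspended in acridine orange/ethidium bromide dye mixture. Examined under oil immersion, 100× objective, by fluorescence microscopy. Live cells take up acridine orange (green) and exclude ethidium bromide (red); apoptotic and necrotic cells scored morphologically.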

A short description of test [9]: Induction of apoptosis in human HL60R cells expressing p-glycoprotein after 48 hrs by acridine orange/ethidium bromide staining-based fluorescence microscopic analysis. Type of test: functional, cell-based. The procedure, abridged: as §3
Test [10] has as its system K562. Briefly: Cell cycle arrest in human K562 cells expressing Bcr-Abl assessed as accumulation at G2-M phase at 30 uM after 48 hrs by propidium iodide staining-based flow cytometry (reference value: 12.16 +/- 2.2%). Type of test: functional. Summed up:
as §2

For test [11], the system named is K562. Briefly: Cell cycle arrest in human K562 cells expressing Bcr-Abl assessed as accumulation at subG0-G1 phase at 30 uM after 24 hrs by propidium iodide staining-based flow cytometry (reference value: 3.21 +/- 0.4%). Type of test: functional. The procedure, abridged:
as §2

The test system of test [12] is K562. As to the kind of experiment: Cell cycle arrest in human K562 cells expressing Bcr-Abl assessed as accumulation at G2-M phase at 30 uM after 24 hrs by propidium iodide staining-based flow cytometry (reference value: 12.16 +/- 2.2%). Type of test: functional. The procedure, abridged: as §2
In a further test the test system is HL-60. Briefly: Induction of apoptosis in human HL60 cells after 48 hrs by acridine orange/ethidium bromide staining-based fluorescence microscopic analysis. Type of test: functional, cell-based. To be noted: HL-60, 48 h. The procedure, abridged: as §3
In test [13] the test system is K562. As to the kind of experiment: Cell cycle arrest in human K562 cells expressing Bcr-Abl assessed as accumulation at G0-G1 phase at 30 uM after 24 hrs by propidium iodide staining-based flow cytometry (reference value: 44.65 +/- 6.8%). Format: functional. Summed up: as §2
The subject of test [14] is K562. As to the kind of experiment: Cell cycle arrest in human K562 cells expressing Bcr-Abl assessed as accumulation at subG0-G1 phase at 30 uM after 48 hrs by propidium iodide staining-based flow cytometry (reference value: 3.21 +/- 0.4%). Type of test: functional. Summed up:
as §2

In test [15] the test system is HepG2. As to the kind of experiment: Induction of apoptosis in human HepG2 cells after 48 hrs by acridine orange/ethidium bromide staining-based fluorescence microscopic analysis. Type of test: functional, cell-based. To be noted: HepG2, 48 h. The procedure, abridged: as §3

By GI50 is commonly meant the concentration that inhibits growth by half. One may read the IC50 as the concentration that inhibits the measured activity by half. A higher IC50 goes with lower potency. Broadly, the AC50 is the concentration giving half of the maximal activity seen. For the compound `CN1C(=O)N(CCCl)N=Nc2c(C(F)(F)F)nn(-c3ccccc3)c21`, the GI50 was determined as 9 µM in test [1], 18 µM in the test on K562 [3], 26 µM in the test on HepG2 [5] and 14 µM in [6]. Also, the Activity was 44.24% with K562 [2]; 43.59% with K562 [4]; 40.97% in the test with K562 [7]; 14.79% with K562 [10]; 15% in the test on K562 [11]; 12.45% with K562 [12]. Besides, the Activity is on record as 43.96% in the test on K562 [13] and 38.35% in the test with K562 [14]. Further, half-maximal inhibition with WiDr (IC50) was put at 2.3 µM. Also, the AC50 turned out to be 37 µM in the test on K562 [8], 22 µM in test [9], 19 µM in the test on HL-60 and 43 µM with HepG2 [15].

In the case of `CN1N=Nc2c(C(F)(F)F)nn(-c3ccccc3)c2N(C)C1=O`, the GI50 in [1] was 21 µM; with K562 [3] it was 40 µM; in [6], 30 µM. This compound yielded an AC50 in [9] of 38 µM.

Regarding `COc1cccc2c1C(=O)c1c(O)c3c(c(O)c1C2=O)C[C@@](O)(C(C)=O)C[C@@H]3O[C@H]1C[C@H](N)[C@H](O)[C@H](C)O1` [DAUNORUBICIN], the GI50 in test [1] was found to be 0.1 µM; in test [6] it was 38 µM.

Turning to `COc1cc([C@@H]2c3cc4c(cc3[C@@H](O[C@@H]3O[C@@H]5CO[C@@H](C)O[C@H]5[C@H](O)[C@H]3O)[C@H]3COC(=O)[C@H]23)OCO4)cc(OC)c1O` [ETOPOSIDE], the values for the GI50 in [1] and in test [6] were 0.4 µM and more than 400 µM, respectively.

`Cn1nnc2c(C(N)=O)ncn2c1=O` [TEMOZOLOMIDE] displayed an IC50 in the test on WiDr of 1720 µM.

The values above are taken from ChEMBL document CHEMBL3414568, “Synthesis and antiproliferative activity of 3-(2-chloroethyl)-5-methyl-6-phenyl-8-(trifluoromethyl)-5,6-dihydropyrazolo[3,4-f][1,2,3,5]tetrazepin-4-(3H)-one” (Eur J Med Chem, 2015).
